According to ChEMBL document CHEMBL1122702, “Radiohalogen-labeled imaging agents. 3. Compounds for measurement of brain blood flow by emission tomography” (J Med Chem, 1984):

Assays:
Assay type in all cases: ADME, organism-based
[1] = species on record: Rattus norvegicus; assay: The uptake of the 131 I-labeled compound at 30 min was evaluated in rat heart as Percent of injected dose in the total organ; conditions: in vivo, 0.5 h
In short: (§1)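 Male Sprague-Dawley rats (200–300 g, free access to food and water), lightly ether-anesthetized and restrained, received a 0.2 mL saline tail-vein bolus of 10–20 μCi 131I-labeled compound. They were decapitated at the stated time, and organs were excised, weighed and gamma-counted. Percent injected dose was determined against a calibrated external standard made by serial dilution of the injectate. n = 1–4 rats.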

[2] = species on record: Rattus norvegicus; assay: Ratio of distribution of the [131I]-labeled compound at 5 min in rat lung over uptake in blood; conditions: other tissue
In short: (§2)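 Male Sprague-Dawley rats (200–300 g, fed ad libitum), ether-anesthetized, got a tail-vein bolus of 0.2 mL saline containing 10–20 μCi 131I compound and were decapitated at the stated time. Organs were weighed and gamma-counted against a serially diluted external standard. Organ/blood ratio was calculated from % dose per gram of organ. Animal numbers per time point were 1–4.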

[3] = species on record: Rattus norvegicus; assay: Ratio of distribution of the [131I]-labeled compound at 5 min in rat heart over uptake in blood; conditions: other tissue; in short: as §2
[4] = species on record: Rattus norvegicus; assay: The uptake of the 131 I-labeled compound at 5 min was evaluated in rat liver as Percent of injected dose per gram in the organ; conditions: in vivo; in short: as §1
[5] = species on record: Rattus norvegicus; assay: Ratio of distribution of the [131I]-labeled compound at 5 min in rat liver over uptake in blood; conditions: other tissue; in short: as §2
[6] = species on record: Rattus norvegicus; assay: The uptake of the 131 I-labeled compound at 30 min was evaluated in rat kidney as Percent of injected dose in the total organ; conditions: in vivo, 0.5 h; in short: as §1
[7] = species on record: Rattus norvegicus; assay: The uptake of the 131 I-labeled compound at 30 min was evaluated in rat lung as Percent of injected dose per gram in the organ; conditions: in vivo, 0.5 h; in short: as §1
[8] = species on record: Rattus norvegicus; assay: The uptake of the 131 I-labeled compound at 30 min was evaluated in rat brain as Percent of injected dose in the total organ; conditions: in vivo, 0.5 h; in short: as §1
[9] = species on record: Rattus norvegicus; assay: The uptake of the 131 I-labeled compound at 30 min was evaluated in rat liver as Percent of injected dose in the total organ; conditions: in vivo, 0.5 h; in short: as §1
[10] = species on record: Rattus norvegicus; assay: Ratio of distribution of the [131I]-labeled compound at 30 min in rat kidney over uptake in blood; conditions: other tissue, 0.5 h; in short: as §2
[11] = species on record: Rattus norvegicus; assay: The uptake of the 131 I-labeled compound at 5 min was evaluated in rat heart as Percent of injected dose in the total organ; conditions: in vivo; in short: as §1
[12] = species on record: Rattus norvegicus; assay: Ratio of distribution of the [131I]-labeled compound at 30 min in rat brain over uptake in blood; conditions: 0.5 h; in short: as §2
[13] = species on record: Rattus norvegicus; assay: The uptake of the 131 I-labeled compound at 5 min was evaluated in rat kidney as Percent of injected dose per gram in the organ; conditions: in vivo; in short: as §1
[14] = species on record: Rattus norvegicus; assay: Ratio of distribution of the [131I]-labeled compound at 30 min in rat heart over uptake in blood; conditions: other tissue, 0.5 h; in short: as §2
[15] = species on record: Rattus norvegicus; assay: The uptake of the 131 I-labeled compound at 30 min was evaluated in rat liver as Percent of injected dose per gram in the organ; conditions: in vivo, 0.5 h; in short: as §1
[16] = species on record: Rattus norvegicus; assay: The uptake of the 131 I-labeled compound at 5 min was evaluated in rat blood as Percent of injected dose per gram in the organ; conditions: in vivo; in short: as §1
[17] = species on record: Rattus norvegicus; assay: The uptake of the 131 I-labeled compound at 30 min was evaluated in rat brain as Percent of injected dose per gram in the organ; conditions: in vivo, 0.5 h; in short: as §1
[18] = species on record: Rattus norvegicus; assay: The uptake of the 131 I-labeled compound at 5 min was evaluated in rat heart as Percent of injected dose per gram in the organ; conditions: in vivo; in short: as §1
[19] = species on record: Rattus norvegicus; assay: The uptake of the 131 I-labeled compound at 5 min was evaluated in rat brain as Percent of injected dose in the total organ; conditions: in vivo; in short: as §1
[20] = species on record: Rattus norvegicus; assay: Ratio of distribution of the [131I]-labeled compound at 30 min in rat liver over uptake in blood; conditions: other tissue, 0.5 h; in short: as §2
[21] = species on record: Rattus norvegicus; assay: The uptake of the 131 I-labeled compound at 30 min was evaluated in rat heart as Percent of injected dose per gram in the organ; conditions: in vivo, 0.5 h; in short: as §1
[22] = species on record: Rattus norvegicus; assay: Ratio of distribution of the [131I]-labeled compound at 30 min in rat lung over uptake in blood; conditions: other tissue, 0.5 h; in short: as §2
[23] = species on record: Rattus norvegicus; assay: Ratio of distribution of the [131I]-labeled compound at 5 min in rat kidney over uptake in blood; conditions: other tissue; in short: as §2
[24] = species on record: Rattus norvegicus; assay: The uptake of the 131 I-labeled compound at 30 min was evaluated in rat blood as Percent of injected dose per gram in the organ; conditions: in vivo, 0.5 h; in short: as §1
[25] = species on record: Rattus norvegicus; assay: Ratio of distribution of the [131I]-labeled compound at 5 min in rat brain over uptake in blood; in short: as §2
[26] = species on record: Rattus norvegicus; assay: The uptake of the 131 I-labeled compound at 5 min was evaluated in rat kidney as Percent of injected dose in the total organ; conditions: in vivo; in short: as §1
[27] = species on record: Rattus norvegicus; assay: The uptake of the 131 I-labeled compound at 5 min was evaluated in rat lung as Percent of injected dose per gram in the organ; conditions: in vivo; in short: as §1
[28] = species on record: Rattus norvegicus; assay: The uptake of the 131 I-labeled compound at 5 min was evaluated in rat brain as Percent of injected dose per gram in the organ; conditions: in vivo; in short: as §1
[29] = species on record: Rattus norvegicus; assay: The uptake of the 131 I-labeled compound at 5 min was evaluated in rat liver as Percent of injected dose in the total organ; conditions: in vivo; in short: as §1
[30] = species on record: Rattus norvegicus; assay: The uptake of the 131 I-labeled compound at 30 min was evaluated in rat kidney as Percent of injected dose per gram in the organ; conditions: in vivo, 0.5 h; in short: as §1
[31] = species on record: Rattus norvegicus; assay: The distribution of the 131 I-labeled compound at 5 min was evaluated in rat kidney as Percent of injected dose per gram in the organ; conditions: in vivo; in short: as §1
[32] = species on record: Rattus norvegicus; assay: The distribution of the 131 I-labeled compound at 30 min was evaluated in rat brain as Percent of injected dose per gram in the organ; conditions: in vivo, 0.5 h; in short: as §1
[33] = species on record: Rattus norvegicus; assay: The distribution of the 131 I-labeled compound at 30 min was evaluated in rat heart as Percent of injected dose in the total organ; conditions: in vivo, 0.5 h; in short: as §1
[34] = species on record: Rattus norvegicus; assay: The distribution of the 131 I-labeled compound at 5 min was evaluated in rat lung as Percent of injected dose per gram in the organ; conditions: in vivo; in short: as §1
[35] = species on record: Rattus norvegicus; assay: The distribution of the 131 I-labeled compound at 5 min was evaluated in rat brain as Percent of injected dose in the total organ; conditions: in vivo; in short: as §1
[36] = species on record: Rattus norvegicus; assay: The distribution of the 131 I-labeled compound at 30 min was evaluated in rat liver as Percent of injected dose in the total organ; conditions: in vivo, 0.5 h; in short: as §1
[37] = species on record: Rattus norvegicus; assay: The distribution of the 131 I-labeled compound at 30 min was evaluated in rat kidney as Percent of injected dose per gram in the organ; conditions: in vivo, 0.5 h; in short: as §1
[38] = species on record: Rattus norvegicus; assay: The distribution of the 131 I-labeled compound at 30 min was evaluated in rat kidney as Percent of injected dose in the total organ; conditions: in vivo, 0.5 h; in short: as §1
[39] = species on record: Rattus norvegicus; assay: The distribution of the 131 I-labeled compound at 30 min was evaluated in rat brain as Percent of injected dose in the total organ; conditions: in vivo, 0.5 h; in short: as §1
[40] = species on record: Rattus norvegicus; assay: The distribution of the 131 I-labeled compound at 30 min was evaluated in rat blood as Percent of injected dose per gram in the organ; conditions: in vivo, 0.5 h; in short: as §1
[41] = species on record: Rattus norvegicus; assay: The distribution of the 131 I-labeled compound at 30 min was evaluated in rat liver as Percent of injected dose per gram in the organ; conditions: in vivo, 0.5 h; in short: as §1
[42] = species on record: Rattus norvegicus; assay: The distribution of the 131 I-labeled compound at 5 min was evaluated in rat liver as Percent of injected dose per gram in the organ; conditions: in vivo; in short: as §1
[43] = species on record: Rattus norvegicus; assay: The distribution of the 131 I-labeled compound at 5 min was evaluated in rat brain as Percent of injected dose per gram in the organ; conditions: in vivo; in short: as §1
[44] = species on record: Rattus norvegicus; assay: The distribution of the 131 I-labeled compound at 5 min was evaluated in rat heart as Percent of injected dose in the total organ; conditions: in vivo; in short: as §1
[45] = species on record: Rattus norvegicus; assay: The distribution of the 131 I-labeled compound at 5 min was evaluated in rat kidney as Percent of injected dose in the total organ; conditions: in vivo; in short: as §1
[46] = species on record: Rattus norvegicus; assay: The distribution of the 131 I-labeled compound at 5 min was evaluated in rat heart as Percent of injected dose per gram in the organ; conditions: in vivo; in short: as §1
[47] = species on record: Rattus norvegicus; assay: The distribution of the 131 I-labeled compound at 5 min was evaluated in rat blood as Percent of injected dose per gram in the organ; conditions: in vivo; in short: as §1
[48] = species on record: Rattus norvegicus; assay: The distribution of the 131 I-labeled compound at 30 min was evaluated in rat lung as Percent of injected dose per gram in the organ; conditions: in vivo, 0.5 h; in short: as §1
[49] = species on record: Rattus norvegicus; assay: The distribution of the 131 I-labeled compound at 30 min was evaluated in rat heart as Percent of injected dose per gram in the organ; conditions: in vivo, 0.5 h; in short: as §1
[50] = species on record: Rattus norvegicus; assay: The distribution of the 131 I-labeled compound at 5 min was evaluated in rat liver as Percent of injected dose in the total organ; conditions: in vivo; in short: as §1

Structure (SMILES)	Ratio [2]	Ratio [3]	Ratio [5]	Ratio [10]	Ratio [12]	Ratio [14]	Ratio [20]	Ratio [22]	Ratio [23]	Ratio [25]	Dose [31] [%]	Dose [32] [%]	Dose [33] [%]	Dose [34] [%]	Dose [35] [%]	Dose [36] [%]	Dose [37] [%]	Dose [38] [%]	Dose [39] [%]	Dose [40] [%]	other results
COc1cc(CC(C)NO)c(OC)cc1I (stereo not given)	12	3.6	9.5	7.5	3.9	1.9	4.5	21	6.8	3.6	–	–	–	–	–	–	–	–	–	–	Dose [1]: 0.24%; Dose [4]: 1.5%; Dose [6]: 2.1%; Dose [7]: 3.3%; Dose [8]: 1.2%; Dose [9]: 6.6%; Dose [11]: 0.8%; Dose [13]: 1.4%; Dose [15]: 0.72%; Dose [16]: 0.19%; Dose [17]: 0.63%; Dose [18]: 0.66%; Dose [19]: 1.2%; Dose [21]: 0.3%; Dose [24]: 0.16%; Dose [26]: 2.5%; Dose [27]: 2%; Dose [28]: 0.69%; Dose [29]: 8.6%; Dose [30]: 1.2%
COc1cc(CC(C)N(C)Cc2ccccc2)c(OC)cc1I (stereo not given)	6.3	9.2	6.7	5.8	0.09	2.1	6.9	7.8	5.3	1.3	0.63	0.05	0.21	0.75	0.29	7.6	0.52	1.3	0.1	0.09	Dose [41]: 0.62%; Dose [42]: 0.8%; Dose [43]: 0.15%; Dose [44]: 1.2%; Dose [45]: 1.8%; Dose [46]: 1.1%; Dose [47]: 0.12%; Dose [48]: 0.7%; Dose [49]: 0.19%; Dose [50]: 12%
COc1cc(CC(C)N)c(OC)cc1I (stereo not given)	47	12	12	18	6.7	14	13	46	17	4.7	1.2	0.4	0.32	3.3	0.64	10	1.1	2.8	0.76	0.06	Dose [41]: 0.8%; Dose [42]: 0.83%; Dose [43]: 0.34%; Dose [44]: 0.92%; Dose [45]: 3.2%; Dose [46]: 0.86%; Dose [47]: 0.07%; Dose [48]: 2.8%; Dose [49]: 0.29%; Dose [50]: 5.6%
